# According to ChEMBL document CHEMBL1926614, “Substituted thiazoles V. synthesis and antitumor activity of novel thiazolo[2,3-b]quinazoline and pyrido[4,3-d]thiazolo[3,2-a]pyrimidine analogues” (2012):
# Assays:
# Type in all cases: functional
# HOP-62 = test: Growth inhibition of human HOP62 cells at 10 uM after 48 hrs by coulter counting; settings: HOP-62, 48 h, read-out: GI
# Procedure, shortened: (§1)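 Single-dose primary screen across the full NCI 60-cell-line panel. Stocks were made in DMSO and diluted in PBS to a final DMSO below 1%. Cultures at 6 × 10⁴ cells/ml were run in duplicate wells alongside PBS/DMSO vehicle controls at 37 °C in humidified 5% CO₂. Data were expressed as percent growth of treated cells.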
# ACHN = test: Growth inhibition of human ACHN cells at 10 uM after 48 hrs by coulter counting; settings: read-out: GI; procedure, shortened: as §1
# NCI/ADR-RES = test: Growth inhibition of human NCI/ADR-RES cells at 10 uM after 48 hrs by coulter counting; settings: read-out: GI; procedure, shortened: as §1
# CCRF-CEM = test: Growth inhibition of human CCRF-CEM cells at 10 uM after 48 hrs by coulter counting; settings: read-out: GI; procedure, shortened: as §1
# U-251 = test: Growth inhibition of human U251 cells at 10 uM after 48 hrs by coulter counting; settings: U-251, 48 h, read-out: GI
# Procedure, shortened: (§2)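 Single-dose screen in the NCI 60 human tumor cell line panel (nine subpanels). Compounds dissolved in DMSO and diluted in phosphate buffered saline, keeping final DMSO below 1%. Added in duplicate wells to cells at 6 × 10⁴ cells/ml. Controls held PBS and DMSO at matching dilutions. Incubated at 37 °C, humidified, 5% CO₂. Reported as percent growth of treated cells.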
# LOX IMVI = test: Growth inhibition of human LOXIMVI cells at 10 uM after 48 hrs by coulter counting; settings: read-out: GI; procedure, shortened: as §1
# MOLT-4 = test: Growth inhibition of human MOLT4 cells at 10 uM after 48 hrs by coulter counting; settings: MOLT-4, 48 h, read-out: GI; procedure, shortened: as §1
# CAKI-1 = test: Growth inhibition of human Caki1 cells at 10 uM after 48 hrs by coulter counting; settings: CAKI-1, 48 h, read-out: GI; procedure, shortened: as §1
# NCI-H23 = test: Growth inhibition of human NCI-H23 cells at 10 uM after 48 hrs by coulter counting; settings: NCI-H23, 48 h, read-out: GI; procedure, shortened: as §1
# SF-295 = test: Growth inhibition of human SF295 cells at 10 uM after 48 hrs by coulter counting; settings: SF-295, 48 h, read-out: GI; procedure, shortened: as §1
# A498 = test: Growth inhibition of human A498 cells at 10 uM after 48 hrs by coulter counting; settings: A498, 48 h, read-out: GI; procedure, shortened: as §1
# HT-29 = test: Growth inhibition of human HT-29 cells at 10 uM after 48 hrs by coulter counting; settings: HT-29, 48 h, read-out: GI; procedure, shortened: as §1
# BT-549 = test: Growth inhibition of human BT549 cells at 10 uM after 48 hrs by coulter counting; settings: BT-549, 48 h, read-out: GI; procedure, shortened: as §1
# SF-268 = test: Growth inhibition of human SF268 cells at 10 uM after 48 hrs by coulter counting; settings: SF-268, 48 h, read-out: GI; procedure, shortened: as §1
# NCI-H226 = test: Growth inhibition of human NCI-H226 cells at 10 uM after 48 hrs by coulter counting; settings: NCI-H226, 48 h, read-out: GI; procedure, shortened: as §1
# M14 = test: Growth inhibition of human M14 cells at 10 uM after 48 hrs by coulter counting; settings: M14, 48 h, read-out: GI; procedure, shortened: as §1
# UACC-257 = test: Growth inhibition of human UACC257 cells at 10 uM after 48 hrs by coulter counting; settings: UACC-257, 48 h, read-out: GI; procedure, shortened: as §2
# OVCAR-4 = test: Growth inhibition of human OVCAR4 cells at 10 uM after 48 hrs by coulter counting; settings: OVCAR-4, 48 h, read-out: GI; procedure, shortened: as §1
# SK-MEL-2 = test: Growth inhibition of human SK-MEL-2 cells at 10 uM after 48 hrs by coulter counting; settings: SK-MEL-2, 48 h, read-out: GI; procedure, shortened: as §1
# [1] = Growth inhibition of human NCI-322M cells at 10 uM after 48 hrs by coulter counting; settings: read-out: GI; procedure, shortened: as §1
# HCT-116 = test: Growth inhibition of human HCT116 cells at 10 uM after 48 hrs by coulter counting; settings: HCT-116, 48 h, read-out: GI; procedure, shortened: as §1
# NCI-H522 = test: Growth inhibition of human NCI-H522 cells at 10 uM after 48 hrs by coulter counting; settings: NCI-H522, 48 h, read-out: GI; procedure, shortened: as §1
# DU-145 = test: Growth inhibition of human DU145 cells at 10 uM after 48 hrs by coulter counting; settings: DU-145, 48 h, read-out: GI; procedure, shortened: as §1
# SK-MEL-5 = test: Growth inhibition of human SK-MEL-5 cells at 10 uM after 48 hrs by coulter counting; settings: SK-MEL-5, 48 h, read-out: GI; procedure, shortened: as §1
# RPMI-8226 = test: Growth inhibition of human RPMI8226 cells at 10 uM after 48 hrs by coulter counting; settings: RPMI-8226, 48 h, read-out: GI; procedure, shortened: as §1
# IGROV-1 = test: Growth inhibition of human IGROV1 cells at 10 uM after 48 hrs by coulter counting; settings: IGROV-1, 48 h, read-out: GI; procedure, shortened: as §1
# NCI-H460 = test: Growth inhibition of human NCI-H460 cells at 10 uM after 48 hrs by coulter counting; settings: NCI-H460, 48 h, read-out: GI; procedure, shortened: as §1
# SK-MEL-28 = test: Growth inhibition of human SK-MEL-28 cells at 10 uM after 48 hrs by coulter counting; settings: SK-MEL-28, 48 h, read-out: GI; procedure, shortened: as §1
# T47D = test: Growth inhibition of human T47D cells at 10 uM after 48 hrs by coulter counting; settings: read-out: GI; procedure, shortened: as §2
# KM12 = test: Growth inhibition of human KM12 cells at 10 uM after 48 hrs by coulter counting; settings: KM12, 48 h, read-out: GI; procedure, shortened: as §1
# UO-31 = test: Growth inhibition of human UO31 cells at 10 uM after 48 hrs by coulter counting; settings: UO-31, 48 h, read-out: GI; procedure, shortened: as §2
# SNB-75 = test: Growth inhibition of human SNB75 cells at 10 uM after 48 hrs by coulter counting; settings: SNB-75, 48 h, read-out: GI; procedure, shortened: as §1
# SNB-19 = test: Growth inhibition of human SNB19 cells at 10 uM after 48 hrs by coulter counting; settings: SNB-19, 48 h, read-out: GI; procedure, shortened: as §1
# K562 = test: Growth inhibition of human K562 cells at 10 uM after 48 hrs by coulter counting; settings: K562, 48 h, read-out: GI; procedure, shortened: as §1
# MDA-MB-435 = test: Growth inhibition of human MDA-MB-435 cells at 10 uM after 48 hrs by coulter counting; settings: MDA-MB-435, 48 h, read-out: GI; procedure, shortened: as §1
# HCC 2998 = test: Growth inhibition of human HCC2998 cells at 10 uM after 48 hrs by coulter counting; settings: HCC 2998, 48 h, read-out: GI; procedure, shortened: as §1
# SF-539 = test: Growth inhibition of human SF539 cells at 10 uM after 48 hrs by coulter counting; settings: SF-539, 48 h, read-out: GI; procedure, shortened: as §1
# MCF7 = test: Growth inhibition of human MCF7 cells at 10 uM after 48 hrs by coulter counting; settings: MCF7, 48 h, read-out: GI; procedure, shortened: as §1
# HL-60(TB) = test: Growth inhibition of human HL-60(TB) cells at 10 uM after 48 hrs by coulter counting; settings: HL-60, 48 h, read-out: GI
# Procedure, shortened: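 Test compound was dissolved in DMSO and diluted in phosphate-buffered saline to a final DMSO level below 1%. Dilutions were plated in duplicate with cell culture at 6 × 10⁴ cells/ml. Vehicle controls held PBS and DMSO at matching dilutions. Incubation was at 37 °C, humidified, under 5% CO₂. Data were reported as percent growth of treated cells.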
# UACC-62 = test: Growth inhibition of human UACC62 cells at 10 uM after 48 hrs by coulter counting; settings: UACC-62, 48 h, read-out: GI; procedure, shortened: as §2
# A549 = test: Growth inhibition of human A549 cells at 10 uM after 48 hrs by coulter counting; settings: A549, 48 h, read-out: GI; procedure, shortened: as §1
# EKVX = test: Growth inhibition of human EKVX cells at 10 uM after 48 hrs by coulter counting; settings: read-out: GI; procedure, shortened: as §1
compound,measurement,setting,value
COc1ccc(/C=C2\CCCC3=C2N=C2SC=CN2C3c2ccc(OC)c(OC)c2)cc1OC (configuration not stated),inhibition of growth at 10 µM,HOP-62,> 10%
same,inhibition of growth at 10 µM,ACHN,> 10%
same,inhibition of growth at 10 µM,NCI/ADR-RES,> 10%
same,inhibition of growth at 10 µM,CCRF-CEM,> 10%
same,inhibition of growth at 10 µM,U-251,> 10%
same,inhibition of growth at 10 µM,LOX IMVI,16.4%
same,inhibition of growth at 10 µM,MOLT-4,> 10%
same,inhibition of growth at 10 µM,CAKI-1,> 10%
same,inhibition of growth at 10 µM,NCI-H23,> 10%
same,inhibition of growth at 10 µM,SF-295,> 10%
same,inhibition of growth at 10 µM,A498,> 10%
same,inhibition of growth at 10 µM,HT-29,> 10%
same,inhibition of growth at 10 µM,BT-549,> 10%
same,inhibition of growth at 10 µM,SF-268,> 10%
same,inhibition of growth at 10 µM,NCI-H226,> 10%
same,inhibition of growth at 10 µM,M14,> 10%
same,inhibition of growth at 10 µM,UACC-257,10.5%
same,inhibition of growth at 10 µM,OVCAR-4,> 10%
same,inhibition of growth at 10 µM,SK-MEL-2,> 10%
same,inhibition of growth at 10 µM,[1],> 10%
same,inhibition of growth at 10 µM,HCT-116,> 10%
same,inhibition of growth at 10 µM,NCI-H522,10.3%
same,inhibition of growth at 10 µM,DU-145,> 10%
same,inhibition of growth at 10 µM,SK-MEL-5,> 10%
same,inhibition of growth at 10 µM,RPMI-8226,> 10%
same,inhibition of growth at 10 µM,IGROV-1,> 10%
same,inhibition of growth at 10 µM,NCI-H460,> 10%
same,inhibition of growth at 10 µM,SK-MEL-28,> 10%
same,inhibition of growth at 10 µM,T47D,> 10%
same,inhibition of growth at 10 µM,KM12,> 10%
same,inhibition of growth at 10 µM,UO-31,27.9%
same,inhibition of growth at 10 µM,SNB-75,12.4%
same,inhibition of growth at 10 µM,SNB-19,> 10%
same,inhibition of growth at 10 µM,K562,> 10%
same,inhibition of growth at 10 µM,MDA-MB-435,> 10%
same,inhibition of growth at 10 µM,HCC 2998,14.9%
same,inhibition of growth at 10 µM,SF-539,> 10%
same,inhibition of growth at 10 µM,MCF7,> 10%
same,inhibition of growth at 10 µM,HL-60(TB),17.5%
same,inhibition of growth at 10 µM,UACC-62,> 10%
same,inhibition of growth at 10 µM,A549,> 10%
same,inhibition of growth at 10 µM,EKVX,> 10%
